GalR3 antag = blocks the human galanin receptor 3; O60755; HEK293 GalR3-CNG cAMP membrane potential fluorescence; galR3 body fused to GalR1 C-terminus; inhibition, % at 3 µM; actives 0.44% (n = 360,000); AID 651719;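 active means inhibition above the screen-wide average plus 3 SD, cut at about 13% in these data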;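 further: forskolin and galanin both at EC90 stimulate the cells; cAMP rise reported by CNG channel membrane potential dye signal; 0% = forskolin plus galanin with DMSO and 100% = forskolin alone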
Target sequence (O60755 1-299 limits assumed): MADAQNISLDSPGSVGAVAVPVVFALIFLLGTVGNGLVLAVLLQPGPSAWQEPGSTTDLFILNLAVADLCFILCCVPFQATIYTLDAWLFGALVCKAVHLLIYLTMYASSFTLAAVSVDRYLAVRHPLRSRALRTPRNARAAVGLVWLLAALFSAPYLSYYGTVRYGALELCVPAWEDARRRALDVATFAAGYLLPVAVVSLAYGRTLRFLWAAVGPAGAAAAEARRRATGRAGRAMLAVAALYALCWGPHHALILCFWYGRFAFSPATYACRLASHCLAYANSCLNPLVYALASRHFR
CHT inh = inhibits the human high affinity choline transporter; Q9GZV3; CHT-expressing cells, membrane potential dye, choline response; active compounds read low; B-score at 10 µM; actives 0.86% (n = 310,000); AID 488975;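 active means B-score over 3 SD under the library average, and starting fluorescence ratio not unusually high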;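 further: choline stimulus applied at its EC90 after an EC20 pre-addition; B-score computed on integrated fluorescence ratio after choline addition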
NR2E3 ag-1 = agonists of human NR2E3 nuclear receptor; Q9Y5X4; CHO-S Gal4-NCOR/VP16-NR2E3 two-hybrid, luciferase; inhibition of corepressor binding, % at 3.98 µM; actives 0.35% (n = 360,000); AID 602229;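 active means inhibition above the mean of all tested compounds plus 3 SD, cut at about 70% in these data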;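 further: 0% = DMSO with NR2E3 transfected cells and 100% = cells lacking NR2E3 construct; higher means lower luciferase signal from less NR2E3 corepressor binding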
CHT PAM = allosteric activators of human choline transporter CHT | Q9GZV3 | CHT-expressing cells, membrane potential dye, choline EC20; active compounds read high; LV-AA mutant CHT in HEK293 cells | B-score at 10 µM | actives 0.49% (n = 310,000);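 active means initial fluorescence not abnormally high and integrated response B-score, plate-corrected, over 3 SD above library mean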
NR2F2 inh = NR2F2 (human) inhibition, primary screen; P24468; HEK293T NGFI-A luciferase reporter, luminescence; inhibition, % at 8.6 µM; actives 0.7% (n = 370,000); AID 686940;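 active means inhibition above a per-plate cutoff, mean inhibition of test wells between control levels plus 3 SD, cut at about 38% in these data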;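 further: cells cotransfected with COUP-TFII expression vector driving the NGFI-A reporter; 0% = median of COUP-TF2 test wells and 100% = reporter-only cells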
NR2E3 ag-2 = NR2E3 (human) agonism; actives 0.12% (n = 320,000); GST-NR2E3/biotin-RetCOR TR-FRET, 1536-well; inhibition of corepressor binding, % at 4.78 µM;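 active means percent inhibition above the cutoff of mean plus 3 SD of all tested compounds, set per screening campaign, cut at about 20% in these data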;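 further: 0% = DMSO wells and 100% = biotin wells as full block of FRET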
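Format: 1536-well format; test system: GST-NR2E3 and biotin-RetCOR proteins; read-out basis: percent inhibition of TR-FRET ratio; timing: 5 h incubation at 4 °C; detection: time-resolved FRET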
CHT act confirm = confirmation of human choline transporter (CHT) activators; activation, % at 10 µM; CHT-expressing cells, membrane potential dye fluorescence (FDSS); % of choline EC20–EC90 response window; HEK293 expressing CHT LV-AA mutant; choline added at its EC20; actives 91% (n = 2,500); shares compounds with CHT PAM;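 active means primary screen active, with duplicate mean activation above negative control mean plus 3 SD, cut at about 11% in these data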
HEK293 MP dye = counter-screen for CHT activators: effect in parental HEK293 cells; shares compounds with CHT PAM; membrane potential dye fluorescence (FDSS); measured after EC20 choline addition; ratio readout change at 10 µM, hits read low; actives 62% (n = 2,500);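 active means duplicate-averaged ratio beyond 3 SD from buffer wells, up or down, though filed actives are nearly all decreases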
The depositor's hits bear a star; i = inactive; . = no result shown. Compounds with a hit are over-represented: about 2.3% of the library has one in this group of screens.

SMILES	GalR3 antag	CHT inh	NR2E3 ag-1	CHT PAM	NR2F2 inh	NR2E3 ag-2	CHT act confirm	HEK293 MP dye
Cc1cc(NCCCN2CCOCC2)n2c(nc3ccccc32)c1C#N	-2	i	-19	6.3*	-11	2	55*	-91*
COC(=O)[C@]12C[C@H](CC(=O)NCc3cccs3)C(=O)N(Cc3ccc(Cl)cc3Cl)C1=C[C@H](COCc1ccccc1)O[C@@H]2C	.	.	.	.	-1	.	.	.
O=C(NCCc1ccc(F)cc1)Nc1ccc([N+](=O)[O-])cc1	0	i	-38	i	-4	.	.	.
CCOc1ccc(C(C(=O)NC2CCCC2)N(Cc2ccccc2)C(=O)c2nsc(Cl)c2Cl)cc1 (stereo not given)	-12	i	-7	i	5	3	1	i
Fc1ccc(-c2n[nH]c(=S)n2N=Cc2ccc(OCc3ccccc3)cc2)cc1	.	.	.	.	-12	.	.	.
CN1CCN(Cc2c(O)ccc3occ(C(=O)c4ccccc4)c23)CC1	-2	i	-8	i	16	-3	.	.
COc1ccc(Cl)cc1NC(=O)CN(C)C(=O)c1cc(-c2ccncc2)nc2ccccc12	-7	i	8	7.8*	18	5	49*	i
CCCC[N+](CC#CCO)(CC#Cc1ccccc1)CCCC	-3	i	-22	11*	-16	-1	74*	i
O=C(Cn1nc(-c2ccccc2)ccc1=O)NCCc1ccc(F)cc1	.	.	.	.	13	.	.	.
CN1CCN(c2ccc([N+](=O)[O-])cc2NC(=O)c2ccccc2)CC1	-5	i	-2	8.5*	1	0	62*	-88*
CC(COc1ccc(C#N)c(F)c1)CN1CCC(C(O)(c2ccccc2)c2ccccc2)CC1 (stereo not given)	.	.	.	.	1	.	.	.
Cc1[nH]n(-c2ccccc2)c(=O)c1C(=O)c1ccccc1	-6	i	-18	i	1	1	.	.
COc1cccc(CNCc2ccc(OC)cc2OC)c1	-7	i	-14	i	-3	1	.	.
COc1ccc(-n2c(SCC(=O)Nc3ccccc3-c3ccccc3)nnc2-c2ccco2)cc1	.	.	.	.	7	.	.	.
COc1ccccc1C(=O)Nc1nnc(S(=O)(=O)N2CCC(C)CC2)s1	-7	i	-19	i	11	-1	.	.
O=C(NCc1ccccn1)c1ccc2c(=O)n3nc(Nc4ccccc4)sc3nc2c1	-2	i	-15	i	-10	5	.	.
N#Cc1c(NCCN)nc(-c2ccco2)c2c1CCCC2	-5	i	-38	i	5	-5	39*	-73*
COCCOC(=O)c1c(NC(=O)CN2CCOCC2)sc(C(N)=O)c1C	-2	i	-4	i	9	-2	.	.
O=C(COc1cccc2cccnc12)N/N=C1\SCC(=O)N1Cc1ccco1	-4	i	-10	7.2*	12	0	66*	-55*
OCCN1CCN(c2ncnc3ccc(Br)cc23)CC1	1	i	-30	13*	36	0	38*	-30*
CCn1c(/C=N/Nc2ccc(C(=O)O)cc2)nc2ccccc21	-3	i	3	6.3*	-11	0	44*	-35*
O=C(NCC(c1ccco1)N1CCN(c2ccccc2)CC1)c1cccs1 (stereo not given)	-1	i	26	i	-23	-4	.	.
Cc1cc(=O)n2c3ccccc3n(CC(O)CN3CCOCC3)c2c1C#N (stereo not given)	-6	i	-5	i	-1	-1	.	.
Cc1cc(-c2ccccc2)nc2[n+]1CCN2C	-10	i	-5	7.5*	7	2	61*	-59*
CCOC(=O)C1=C(c2ccccc2)NC(=O)NC1c1ccc(O)c(Cl)c1 (stereo not given)	-7	i	-17	30*	7	2	198*	i
SMILES	GalR3 antag	CHT inh	NR2E3 ag-1	CHT PAM	NR2F2 inh	NR2E3 ag-2	CHT act confirm	HEK293 MP dye
Cc1ccc2c(CSc3nc4ccccc4c(=O)n3CCCO)cc(=O)oc2c1C	1	i	-44	6.9*	-12	2	15*	i
O=C(CCc1ccccc1)N[C@H]1[C@@H](OC(=O)c2cnccn2)CCC[C@@]12C(=O)N(Cc1ccccc1)c1ccccc12	.	.	.	.	1	.	.	.
CC(C)(C)OC(=O)COc1cc(OCC(=O)OC(C)(C)C)c2c(=O)cc(-c3ccccc3)oc2c1	-9	i	-2	8.3*	15	2	50*	i
O=C(Nc1ccccc1N1CCN(C(=O)c2ccc(Cl)cc2)CC1)c1cccc([N+](=O)[O-])c1	-4	i	-31	i	9	-5	.	.
Cc1ccc(NC(=O)C2CCCN2S(=O)(=O)c2cccnc2)cc1C (stereo not given)	.	.	.	.	9	.	.	.
CCCCNC(=O)C[C@H]1C[C@@]2(C(=O)OC)C(=C[C@H](C3CCCC3)O[C@@H]2C)N(Cc2ccco2)C1=O	.	.	.	.	-11	.	.	.
N#Cc1ccc(C(=O)Nc2cc(S(=O)(=O)N3CCOCC3)ccc2N2CCOCC2)cc1	-3	.	-21	.	-16	.	.	.
COc1ccc(NC(=O)CSc2ncnc3scc(-c4ccc(C)cc4)c23)cc1OC	.	.	.	.	-2	.	.	.
CC(C)C(CCNCc1ccccn1)c1ccc(Cl)cc1 (stereo not given)	-18	i	-16	6.7*	1	-4	17*	i
O=C1c2cc(S(=O)(=O)NCCO)ccc2-c2ccc(S(=O)(=O)NCCO)cc21	0	i	-14	i	-29	1	41*	-35*
CC(=O)N(CCC(c1ccco1)C(C)C)Cc1ccc(Cl)cc1 (stereo not given)	-2	i	-15	7.4*	5	-1	26*	i
CCN(CC)CCn1c(NCc2nc3ccccc3n2Cc2ccccc2)nc2ccccc21	-7	i	-13	7.7*	-21	-1	44*	i
O=C(c1cc(Cl)cc(Cl)c1)N1CC[C@H]2[C@H](CCCN2Cc2ccccc2)C1	.	.	.	.	3	.	.	.
C#CCOCCOCCOCCNc1nc(N2CCOCC2)nc(N2CCN(C(=O)CCCCCCCCCCNC(=O)[C@@H]([C@H](C)CC)n3cc(CCCCCN)nn3)CC2)n1	-4	i	-26	8.4*	11	1	6	-32*
CC(Sc1nnc(-c2ccc(Cl)cc2Cl)n1Cc1ccccc1)C(=O)Nc1nccs1 (stereo not given)	-6	i	12	7.1*	14	0	35*	i
Cc1ccc(NC(=O)c2ccc(CS(=O)(=O)Cc3ccccc3C)o2)c(C)c1	.	.	.	.	0	.	.	.
